Experimental data reported in ChEMBL document CHEMBL5724801, “EUbOPEN Chemogenomics Library - Multiplex” (2024).
“And” between values parts separate entries of the source, which are not always exact repeats. Identical values can stand only once.

Tests used:
Format in all cases: toxicity, cell-based
Fibroblast = test: Multiplex assay against human fibroblast
In short: (§1)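 Cells stained live at seeding with Hoechst33342, BioTracker Green Microtubule Cytoskeleton Dye, MitoTracker Red and Annexin V Alexa Fluor 680 were imaged on a CQ1 microscope at 37°C and 5% CO2 after compound addition. Their classification by CellPathfinder machine-learning gating ran from Hoechst high-intensity objects versus normal cells, to healthy, pyknosed or fragmented nuclei among normal cells, to mitotic or apoptotic among pyknosed cells. Tubulin, mitochondrial-mass and membrane-permeability phenotypes are per cents of healthy-nucleus cells.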

HEK-293T = test: Multiplex assay against HEK293T; details: human; in short: as §1
U2OS = test: Multiplex assay against U2OS; details: human; in short: as §1
[1] = 12 h, 1 µM, compound concentration 1 uM
[2] = 12 h, 10 µM, compound concentration 10 uM
[3] = 24 h, 1 µM, compound concentration 1 uM
[4] = 24 h, 10 µM, compound concentration 10 uM
[5] = 48 h, 1 µM, compound concentration 1 uM
[6] = 48 h, 10 µM, compound concentration 10 uM

## Cc1sc2c(c1C)C(c1ccc(Cl)cc1)=N[C@@H](CC(=O)NCCCCCCCCNC(=O)COc1cccc3c1C(=O)N(C1CCC(=O)NC1=O)C3=O)c1nnc(C)n1-2 (stereo not given in full)
Fibroblast; [1]
  Population Apoptotic (%): 57% and 42%
  Population Healthy Nuclei (%): 72% and 34%
  Population Hoechst High Intensity Objects (%): 3% and 6%
  Population Mitotic Cells (%): 42% and 57%
  Population Normal (%): 96% and 93%
  Population Pyknosed Nuclei (%): 16% and 31%
  Population Tubulin-Different-Phenotype (%): 25% and 66%
  Total Cell Count: 118 and 94
Fibroblast; [2]
  Population Apoptotic (%): 54% and 44%
  Population Fragmented Nuclei (%): 13% and 27%
  Population Healthy Nuclei (%): 56% and 27%
  Population Hoechst High Intensity Objects (%): 11% and 17%
  Population Membrane Permeable-Phenotype (%): 1% and 7%
  Population Mitochondria Different-Phenotype (%): 19% and 26%
  Population Mitotic Cells (%): 45% and 55%
  Population Normal (%): 88% and 82%
  Population Pyknosed Nuclei (%): 30% and 45%
  Population Tubulin-Different-Phenotype (%): 50% and 69%
  Total Cell Count: 171 and 115
Fibroblast; [3]
  Population Apoptotic (%): 56% and 65%
  Population Fragmented Nuclei (%): 20% and 41%
  Population Healthy Nuclei (%): 53% and 32%
  Population Hoechst High Intensity Objects (%): 10% and 3%
  Population Mitotic Cells (%): 44% and 35%
  Population Normal (%): 89% and 96%
  Population Pyknosed Nuclei (%): 26% and 25%
  Population Tubulin-Different-Phenotype (%): 25% and 72%
  Total Cell Count: 107 and 80
Fibroblast; [4]
  Population Apoptotic (%): 67% and 44%
  Population Fragmented Nuclei (%): 20% and 25%
  Population Healthy Nuclei (%): 38% and 32%
  Population Hoechst High Intensity Objects (%): 13% and 12%
  Population Mitochondria Different-Phenotype (%): 9% and 20%
  Population Mitotic Cells (%): 32% and 55%
  Population Normal (%): 86% and 87%
  Population Pyknosed Nuclei (%): 41% and 42%
  Population Tubulin-Different-Phenotype (%): 47% and 68%
  Total Cell Count: 154 and 103
Fibroblast; [5]
  Population Apoptotic (%): 88% and 93%
  Population Fragmented Nuclei (%): 41% and 42%
  Population Healthy Nuclei (%): 24% and 37%
  Population Mitochondria Different-Phenotype (%): 0% and 20%
  Population Mitotic Cells (%): 12% and 6%
  Population Normal (%): 72% and 91%
  Population Pyknosed Nuclei (%): 33% and 20%
  Population Tubulin-Different-Phenotype (%): 33% and 82%
  Total Cell Count: 102 and 85
Fibroblast; [6]
  Population Apoptotic (%): 86% and 57%
  Population Fragmented Nuclei (%): 40% and 38%
  Population Healthy Nuclei (%): 20% and 38%
  Population Hoechst High Intensity Objects (%): 38% and 15%
  Population Membrane Permeable-Phenotype (%): 5% and 14%
  Population Mitochondria Different-Phenotype (%): 10% and 14%
  Population Normal (%): 61% and 84%
  Population Pyknosed Nuclei (%): 38% and 23%
  Population Tubulin-Different-Phenotype (%): 55% and 80%
  Total Cell Count: 156 and 108
HEK-293T; [1]
  Population Apoptotic (%): 66% and 62%
  Population Fragmented Nuclei (%): 5% and 6%
  Population Healthy Nuclei (%): 55% and 69%
  Population Membrane Permeable-Phenotype (%): 0%
  Population Mitochondria Different-Phenotype (%): 73% and 91%
  Population Mitotic Cells (%): 33% and 37%
  Population Normal (%): 90% and 69%
  Population Pyknosed Nuclei (%): 39% and 24%
  Population Tubulin-Different-Phenotype (%): 49% and 59%
  Total Cell Count: 175 and 205
HEK-293T; [2]
  Population Apoptotic (%): 60% and 53%
  Population Fragmented Nuclei (%): 9% and 8%
  Population Healthy Nuclei (%): 67% and 66%
  Population Hoechst High Intensity Objects (%): 14% and 37%
  Population Membrane Permeable-Phenotype (%): 0%
  Population Mitochondria Different-Phenotype (%): 75% and 87%
  Population Mitotic Cells (%): 39% and 46%
  Population Normal (%): 85% and 62%
  Population Pyknosed Nuclei (%): 23% and 24%
  Population Tubulin-Different-Phenotype (%): 23% and 39%
  Total Cell Count: 363 and 315
HEK-293T; [3]
  Population Apoptotic (%): 51% and 67%
  Population Fragmented Nuclei (%): 7% and 6%
  Population Healthy Nuclei (%): 61% and 70%
  Population Membrane Permeable-Phenotype (%): 0%
  Population Mitochondria Different-Phenotype (%): 58% and 83%
  Population Mitotic Cells (%): 48% and 32%
  Population Normal (%): 93% and 69%
  Population Pyknosed Nuclei (%): 31% and 23%
  Population Tubulin-Different-Phenotype (%): 22% and 31%
  Total Cell Count: 261 and 231
HEK-293T; [4]
  Population Apoptotic (%): 52% and 57%
  Population Fragmented Nuclei (%): 11% and 9%
  Population Healthy Nuclei (%): 64% and 60%
  Population Membrane Permeable-Phenotype (%): 0%
  Population Mitochondria Different-Phenotype (%): 64% and 86%
  Population Mitotic Cells (%): 47% and 42%
  Population Normal (%): 87% and 60%
  Population Pyknosed Nuclei (%): 24% and 30%
  Population Tubulin-Different-Phenotype (%): 19%
  Total Cell Count: 397 and 346
HEK-293T; [5]
  Population Apoptotic (%): 55% and 67%
  Population Fragmented Nuclei (%): 7% and 9%
  Population Healthy Nuclei (%): 58% and 65%
  Population Membrane Permeable-Phenotype (%): 0%
  Population Mitochondria Different-Phenotype (%): 56% and 78%
  Population Mitotic Cells (%): 44% and 32%
  Population Normal (%): 97% and 84%
  Population Pyknosed Nuclei (%): 33% and 25%
  Population Tubulin-Different-Phenotype (%): 30% and 42%
  Total Cell Count: 284 and 289
HEK-293T; [6]
  Population Apoptotic (%): 48% and 65%
  Population Fragmented Nuclei (%): 9% and 15%
  Population Healthy Nuclei (%): 55% and 52%
  Population Hoechst High Intensity Objects (%): 14% and 31%
  Population Membrane Permeable-Phenotype (%): 0%
  Population Mitochondria Different-Phenotype (%): 51% and 76%
  Population Mitotic Cells (%): 51% and 34%
  Population Normal (%): 85% and 69%
  Population Pyknosed Nuclei (%): 35% and 31%
  Population Tubulin-Different-Phenotype (%): 17% and 31%
  Total Cell Count: 403 and 300
U2OS; [1]
  Population Apoptotic (%): 93% and 87%
  Population Healthy Nuclei (%): 49% and 80%
  Population Hoechst High Intensity Objects (%): 11% and 0%
  Population Membrane Permeable-Phenotype (%): 9% and 5%
  Population Mitochondria Different-Phenotype (%): 4% and 1%
  Population Mitotic Cells (%): 6% and 12%
  Population Normal (%): 88% and 99%
  Population Pyknosed Nuclei (%): 6% and 5%
  Population Tubulin-Different-Phenotype (%): 5% and 3%
  Total Cell Count: 269 and 136
U2OS; [2]
  Population Apoptotic (%): 86% and 100%
  Population Fragmented Nuclei (%): 31% and 19%
  Population Healthy Nuclei (%): 55% and 75%
  Population Hoechst High Intensity Objects (%): 5% and 0%
  Population Mitochondria Different-Phenotype (%): 4% and 12%
  Population Mitotic Cells (%): 13% and 0%
  Population Normal (%): 94% and 99%
  Population Pyknosed Nuclei (%): 13% and 4%
  Population Tubulin-Different-Phenotype (%): 0% and 12%
  Total Cell Count: 233 and 117
U2OS; [3]
  Population Apoptotic (%): 100% and 92%
  Population Healthy Nuclei (%): 51% and 80%
  Population Hoechst High Intensity Objects (%): 11% and 2%
  Population Membrane Permeable-Phenotype (%): 8% and 5%
  Population Mitochondria Different-Phenotype (%): 3% and 2%
  Population Mitotic Cells (%): 0% and 7%
  Population Normal (%): 88% and 97%
  Population Pyknosed Nuclei (%): 6% and 7%
  Population Tubulin-Different-Phenotype (%): 5% and 4%
  Total Cell Count: 297 and 174
U2OS; [4]
  Population Apoptotic (%): 100%
  Population Fragmented Nuclei (%): 34% and 27%
  Population Healthy Nuclei (%): 53% and 65%
  Population Hoechst High Intensity Objects (%): 8% and 0%
  Population Mitochondria Different-Phenotype (%): 5% and 9%
  Population Mitotic Cells (%): 0%
  Population Normal (%): 91% and 99%
  Population Pyknosed Nuclei (%): 12% and 7%
  Total Cell Count: 245 and 130
U2OS; [5]
  Population Apoptotic (%): 91% and 90%
  Population Fragmented Nuclei (%): 35% and 12%
  Population Healthy Nuclei (%): 53% and 79%
  Population Hoechst High Intensity Objects (%): 10% and 1%
  Population Membrane Permeable-Phenotype (%): 6% and 4%
  Population Mitochondria Different-Phenotype (%): 1%
  Population Mitotic Cells (%): 8% and 9%
  Population Normal (%): 89% and 98%
  Population Pyknosed Nuclei (%): 10% and 7%
  Population Tubulin-Different-Phenotype (%): 2% and 1%
  Total Cell Count: 353 and 270
U2OS; [6]
  Population Apoptotic (%): 100%
  Population Fragmented Nuclei (%): 36% and 25%
  Population Healthy Nuclei (%): 51% and 70%
  Population Hoechst High Intensity Objects (%): 7% and 2%
  Population Membrane Permeable-Phenotype (%): 9% and 10%
  Population Mitochondria Different-Phenotype (%): 4%
  Population Mitotic Cells (%): 0%
  Population Normal (%): 92% and 97%
  Population Pyknosed Nuclei (%): 12% and 4%
  Population Tubulin-Different-Phenotype (%): 4% and 7%
  Total Cell Count: 289 and 179
